The nature of data set [1]: Half life in mouse microsomes. Type of data set: ADME, Microsome.
A short description of data set [2]: Protection index, ratio of IC50 for HepG2 cells to MIC for Mycobacterium tuberculosis H37Rv.
In data set [3] the test system is HepG2. The data set can be described thus: Cytotoxicity against human HepG2 cells after 48 hrs by CellTiter-Glo assay. The settings on record: HepG2, 48 h. In kind it is cell-based.
Data set [4] relates to Mycobacterium tuberculosis. The data set can be described thus: Antitubercular activity against clinical isolates of Mycobacterium tuberculosis by broth microdilution assay. In kind it is functional. A general note: Dilution methods test growth across graded concentrations, often in twofold steps.
Data set [5] can be described thus: Protection index, ratio of IC50 for African green monkey Vero cells to MIC for Mycobacterium tuberculosis H37Rv.
The subject of data set [6] is Mycobacterium tuberculosis. The data set can be described thus: Antitubercular activity against Mycobacterium tuberculosis H37Rv ATCC 25618 after 6 days by resazurin dye based assay. In kind it is functional. The settings on record: H37Rv ATCC 25618, 144 h. (Resazurin is reduced to fluorescent resorufin, in cell work by metabolically active cells.)
Data set [7] deals with Candida albicans. The data set is described as follows: Antifungal activity against Candida albicans ATCC 90028 at 32 ug/ml after 24 hrs. In kind it is functional. The settings on record: ATCC 90028, 24 h.
The test system of data set [8] is Klebsiella pneumoniae. The data set is described as follows: Antimicrobial activity against gram-negative Klebsiella pneumoniae ATCC 700603 at 32 ug/ml after 18 hrs. The settings on record: ATCC 700603, 18 h. In kind it is functional. The method in brief:
(§1)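 Whole-cell growth inhibition screen at a single final concentration of 32 µg/mL, in duplicate on different plates, with 0.3% DMSO final. Bacteria grown overnight in cation-adjusted Mueller Hinton broth at 37°C, diluted 40-fold, and grown 1.5-3 h to mid-log. Wells seeded at 5×10^5 CFU/mL and incubated 18 h at 37°C without shaking. OD600 read; percent inhibition calculated against media-only and untreated-bacteria controls on the same plate. Colistin (Gram-negative) and vancomycin (Gram-positive) were the standards.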

Data set [9] concerns Cryptococcus neoformans. The data set can be described thus: Antifungal activity against Cryptococcus neoformans var. grubii ATCC 208821 at 32 ug/ml after 24 hrs. Type of data set: functional. The settings on record: ATCC 208821, 24 h. In outline:
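Single-concentration antifungal screen at a final 32 µg/mL, n=2 on different plates. Fungi grown 3 days on YPD agar at 30°C; suspension of 1-5×10^6 cells/mL made from five colonies, then diluted in YNB broth. Incubated 35°C for 24 h without shaking. C. albicans read at OD530. C. neoformans read as OD600-570 after resazurin (0.001% final) and a further 2 h at 35°C. Inhibition calculated against on-plate controls; fluconazole was the standard.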

In data set [10] the test system is Mycobacterium tuberculosis. The data set can be described thus: Antitubercular activity against Mycobacterium tuberculosis H37Rv at 50 ug/ml after 5 days by microplate alamar blue assay relative to control. In kind it is functional. The settings on record: 120 h. In outline: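 M. tuberculosis H37Rv tested by microplate alamar blue assay, reading the resazurin-to-resorufin colour change, at an initial 50 µg/ml. Rifampicin and isoniazid were the standards.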

Data set [11] concerns Pseudomonas aeruginosa. The data set is described as follows: Antimicrobial activity against gram-negative Pseudomonas aeruginosa ATCC 27853 at 32 ug/ml after 18 hrs. Type of data set: functional. The settings on record: ATCC 27853, 18 h. In outline:
as §1

The test system of data set [12] is Staphylococcus aureus. The data set is described as follows: Antimicrobial activity against gram-positive Staphylococcus aureus ATCC 43300 at 32 ug/ml after 18 hrs. The settings on record: ATCC 43300, 18 h. In kind it is functional. In outline:
as §1

The test system of data set [13] is Mycobacterium tuberculosis. The data set can be described thus: Antitubercular activity against Mycobacterium tuberculosis H37Rv after 5 days by microplate alamar blue assay. Type of data set: functional. The settings on record: 120 h.
Data set [14] deals with Liver. The data set is described as follows: Drug level in rat liver microsomes treated with p-nitrophenol after 60 mins. In kind it is ADME, microsome. The settings on record: 1 h. The method in brief: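 p-Nitrophenol incubated 60 min with rat liver microsomes as the positive control; its conversion to p-nitrocatechol was measured.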
Background: Liver microsomes are a subcellular fraction often used to study metabolism.

Converted amounts (≈) assume the structure as drawn. Where only a bound is given, the exact number is not on record here.

As a reminder, the half-life is the time in which the quantity being followed falls by half. As a reminder, the IC50 is the concentration at which inhibition is half-maximal. The term MIC denotes the lowest concentration that inhibits growth of the organism. For `Cc1c(CN2CCN(C)CC2)cc(-c2ccc(Cl)cc2)n1-c1ccc(Cl)cc1`, the half-life in data set [1] was above 30 min. In addition, the Ratio in data set [2] and in data set [5] was 127.5 - 1937.5 throughout. For the same molecule, the IC50 in [3] came out at 7.8 µM. The MIC in [4] amounted to 1.5 µg/mL (≈ 3.62 µM); in [6], 5 µM (≈ 2.07 µg/mL).

One may read the inhibition as the change of the read-out against control, counted positive when it falls. Take `c1ccc(-c2nc3ccccn3c2CN2CCOCC2)cc1`: the inhibition at 32 µg/mL in [7] was in the range of 0.3 to 6.38%; in [8] it was 2.52 to 13.8%; in data set [9] it was 2.71 to 3.04%; in [11], 9.04 to 16.5%; in [12], 26.1 to 28.6%. The same molecule registered an inhibition at 50 µg/mL in [10] of 95%. This molecule had an MIC95 in [13] above 50 µg/mL.

Turning to `O=[N+]([O-])c1ccc(O)c(O)c1` [4-Nitrocatechol], the Drug metabolism entry in [14] is “Metabolite_Detected”.

The values above are taken from ChEMBL document CHEMBL4043142, “Discovery of new leads against Mycobacterium tuberculosis using scaffold hopping and shape based similarity” (Bioorg Med Chem, 2017).
